Results published in PMC4720131 (ACS Chemical Biology, 2015).

System: HIV-1 Gag-Pol/Gag (frameshifting)
Assay: Western blot of virion proteins, ratio p160 to p24+p55
Type: cell-based
Conditions: protease inhibitor control
Outline: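 Virions came from HEK293T producer cells transfected with an NL4-3 proviral vector (nef replaced by GFP, env deleted) plus VSV-G plasmid at 1:0.5. Test compound added 4 h post-transfection, media harvested at 24 h and 0.45-μm filtered. Virion proteins run on SDS-PAGE and blotted with anti-p24 to detect p24, p55 and p160. p160/(p24+p55) ratio taken by scanning densitometry. Indinavir served as protease-inhibitor control.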

CC(C)(C)NC(=O)[C@@H]1CN(Cc2cccnc2)CCN1C[C@@H](O)C[C@@H](Cc1ccccc1)C(=O)N[C@H]1c2ccccc2C[C@H]1O [Indinavir, indinavir]
effect on p160 on virion blot (in words): No buildup of p160 was observed
